Data as given in ChEMBL document CHEMBL1122368, “Synthesis and antihypertensive activity of some new quinazoline derivatives” (1983).

How the values were obtained:
[1] = tested on: Rattus norvegicus; experiment: Antihypertensive activity as fall in systolic blood pressure after 3 hr of 10 uM/kg po dosing in Spontaneously hypertensive rats.; type: functional, Artery
Procedure, shortened: (§1)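 Conscious spontaneously hypertensive rats dosed by gavage, about 1 mL/rat. Systolic pressure recorded by tail-cuff after warming the rats 30 min at 36 °C. Fall in systolic BP (mmHg) read versus control values; listed values are significant decreases (p ≤ 0.05), otherwise marked NS. Baseline systolic pressure 175–190 mmHg across experiments.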

[2] = tested on: Rattus norvegicus; experiment: Antihypertensive activity as fall in systolic blood pressure after 1 h of 1 umol/kg po dosing in Spontaneously hypertensive rats.; type: functional, Artery; procedure, shortened: as §1
[3] = tested on: Rattus norvegicus; experiment: Hypotensive activity in anesthetized rats, dose that produced a 30% fall in mean blood pressure after 30 minutes; type: functional
Procedure, shortened: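 Normotensive rats under urethane anaesthesia, arterial pressure recorded, femoral vein cannulated. Dosing iv in rising doses (0.01, 0.1, 1, 10 μmol/kg) at 30-min intervals, 1 mL/kg over 2 min; solvent controls; colonic temperature 38.0 ± 0.3 °C. Fall in pressure read 30 min after injection. ED30 is the dose (μmol/kg) giving a 30% fall in mean blood pressure.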

[4] = tested on: Rattus norvegicus; experiment: Antihypertensive activity as fall in systolic blood pressure after 1 hr of 10 uM/kg po dosing in Spontaneously hypertensive rats.; type: functional, Artery; procedure, shortened: as §1
[5] = tested on: Rattus norvegicus; experiment: Hypotensive activity in anesthetized rats, dose that produced a 30% fall in mean blood pressure; type: functional
Procedure, shortened: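 Normotensive rats under urethane anaesthesia, arterial pressure recorded, femoral vein cannulated. Dosing iv in rising doses (0.01, 0.1, 1, 10 μmol/kg) at 30-min intervals, 1 mL/kg over 2 min; solvent-treated controls. Colonic temperature held at 38.0 ± 0.3 °C. Effect read at its maximum, 1–5 min after injection. ED30 is the dose (μmol/kg) giving a 30% fall in mean blood pressure.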

[6] = tested on: Rattus norvegicus; experiment: Antihypertensive activity as fall in systolic blood pressure after 5 h of 1 umol/kg po dosing in Spontaneously hypertensive rats;NS means nonsignificant change in blood pressure.; type: functional, organism-based; settings: Artery; procedure, shortened: as §1
[7] = tested on: Rattus norvegicus; experiment: Antihypertensive activity as fall in systolic blood pressure after 3 hr of 1 umol/kg po dosing in Spontaneously hypertensive rats.; type: functional, Artery; procedure, shortened: as §1
[8] = tested on: Rattus norvegicus; experiment: Antihypertensive activity as fall in systolic blood pressure after 5 hr of 10 uM/kg po dosing in Spontaneously hypertensive rats.; type: functional, Artery; procedure, shortened: as §1
[9] = tested on: Rattus norvegicus; experiment: Antihypertensive activity as fall in systolic blood pressure after 5 hr of 1 umol/kg po dosing in Spontaneously hypertensive rats.; type: functional, Artery; procedure, shortened: as §1
[10] = tested on: Rattus norvegicus; experiment: Antihypertensive activity as fall in systolic blood pressure after 3 hr of 1 uM/kg po dosing in Spontaneously hypertensive rats.; type: functional, Artery; procedure, shortened: as §1
[11] = tested on: Rattus norvegicus; experiment: Antihypertensive activity as fall in systolic blood pressure after 3 hr of 100 umol/kg po dosing in Spontaneously hypertensive rats.; type: functional, Artery; procedure, shortened: as §1
[12] = tested on: Rattus norvegicus; experiment: Antihypertensive activity as fall in systolic blood pressure after 1 h of 100 umol/kg po dosing in Spontaneously hypertensive rats.; type: functional, Artery; procedure, shortened: as §1
[13] = tested on: Rattus norvegicus; experiment: Antihypertensive activity as fall in systolic blood pressure after 1 hr of 1 uM/kg po dosing in Spontaneously hypertensive rats.; type: functional, Artery; procedure, shortened: as §1
[14] = tested on: Rattus norvegicus; experiment: Antihypertensive activity as fall in systolic blood pressure after 5 h of 100 umol/kg po dosing in Spontaneously hypertensive rats.; type: functional, Artery; procedure, shortened: as §1
[15] = tested on: Rattus norvegicus; experiment: Antihypertensive activity as fall in systolic blood pressure after 5 hr of 1 uM/kg po dosing in Spontaneously hypertensive rats.; type: functional, Artery; procedure, shortened: as §1
[16] = tested on: Rattus norvegicus; experiment: Antihypertensive activity as fall in systolic blood pressure after 3 hr of 1 umol/kg po dosing in Spontaneously hypertensive rats;NS means nonsignificant change in blood pressure.; type: functional, organism-based; settings: Artery; procedure, shortened: as §1
[17] = tested on: Rattus norvegicus; experiment: Antihypertensive activity as fall in systolic blood pressure after 3 h of 100 umol/kg po dosing in Spontaneously hypertensive rats.; type: functional, Artery; procedure, shortened: as §1
[18] = tested on: Rattus norvegicus; experiment: Antihypertensive activity as fall in systolic blood pressure after 1 hr of 100 umol/kg po dosing in Spontaneously hypertensive rats.; type: functional, Artery; procedure, shortened: as §1
[19] = tested on: Rattus norvegicus; experiment: Antihypertensive activity as fall in systolic blood pressure after 1 hr of 10 uM/kg po dosing in Spontaneously hypertensive rats;NS means nonsignificant change in blood pressure.; type: functional, organism-based; settings: Artery; procedure, shortened: as §1
[20] = tested on: Rattus norvegicus; experiment: Antihypertensive activity as fall in systolic blood pressure after 5 h of 0.3 umol/kg po dosing in Spontaneously hypertensive rats.; type: functional, Artery; procedure, shortened: as §1
[21] = tested on: Rattus norvegicus; experiment: Antihypertensive activity as fall in systolic blood pressure after 3 h of 0.3 umol/kg po dosing in Spontaneously hypertensive rats.; type: functional, Artery; procedure, shortened: as §1
[22] = tested on: Rattus norvegicus; experiment: Antihypertensive activity as fall in systolic blood pressure after 3 h of 3 umol/kg po dosing in Spontaneously hypertensive rats.; type: functional, Artery; procedure, shortened: as §1
[23] = tested on: Rattus norvegicus; experiment: Antihypertensive activity as fall in systolic blood pressure after 1 h of 0.3 umol/kg po dosing in Spontaneously hypertensive rats;NS means nonsignificant change in blood pressure.; type: functional, organism-based; settings: Artery; procedure, shortened: as §1
[24] = tested on: Rattus norvegicus; experiment: Antihypertensive activity as fall in systolic blood pressure after 1 h of 3 umol/kg po dosing in Spontaneously hypertensive rats.; type: functional, Artery; procedure, shortened: as §1
[25] = tested on: Rattus norvegicus; experiment: Antihypertensive activity as fall in systolic blood pressure after 5 hr of 3 umol/kg po dosing in Spontaneously hypertensive rats.; type: functional, Artery; procedure, shortened: as §1

Compound	ED30 [3] [µM/kg]	ED30 [5] [µM/kg]	also measured
CCCCC(=O)C1CCN(c2nc(N)c3cc(OC)c(OC)cc3n2)CC1.Cl	0.06	0.03	Decrease in SBP [1]: 36 mmHg; Decrease in SBP [2]: 13 mmHg; Decrease in SBP [4]: 40 mmHg; Decrease in SBP [6]: Not significant; Decrease in SBP [7]: 14 mmHg; Decrease in SBP [8]: 27 mmHg
COc1cc2nc(N3CCCC(C(=O)N4CCCC4)C3)nc(N)c2cc1OC.Cl (stereo in doubt; 6ii)	15	10	
CCOC(=O)C1CCCN(c2nc(N)c3cc(OC)c(OC)cc3n2)C1.Cl (stereo in doubt; 6c)	20	0.8	
COc1cc2nc(N3CCC(C(O)C4CCCCC4)CC3)nc(N)c2cc1OC.Cl (configuration not stated)	0.1	0.06	Decrease in SBP [1]: 30 mmHg; Decrease in SBP [2]: 12 mmHg; Decrease in SBP [9]: 19 mmHg; Decrease in SBP [4]: 25 mmHg; Decrease in SBP [7]: 17 mmHg; Decrease in SBP [8]: 38 mmHg
CCOC(=O)C1CCCN(c2nc(N)c3cc(OC)c(OC)cc3n2)C1.Cl (stereo in doubt; 6cc)		0.2	
COc1cc2nc(N3CCN(C(=O)c4ccco4)CC3)nc(N)c2cc1OC [PRAZOSIN]	0.03	0.01	Decrease in SBP [10]: 30 mmHg; Decrease in SBP [11]: 30 mmHg; Decrease in SBP [12]: 38 mmHg; Decrease in SBP [1]: 36 mmHg; Decrease in SBP [13]: 29 mmHg; Decrease in SBP [4]: 38 mmHg; Decrease in SBP [14]: 26 mmHg; Decrease in SBP [15]: 26 mmHg; Decrease in SBP [8]: 34 mmHg
CCC(=O)C1CCN(c2nc(N)c3cc(OC)c(OC)cc3n2)CC1.Cl	30	5	
COc1cc2nc(N3CCC(C(=O)NC(C)(C)C)CC3)nc(N)c2cc1OC.Cl	1	0.08	
COc1cc2nc(N3CCC(C(=O)N4C(C)CCC4C)CC3)nc(N)c2cc1OC.Cl (configuration not stated)	0.2	0.08	
COc1cc2nc(N3CCC(C(=O)N4CCC4)CC3)nc(N)c2cc1OC.Cl	0.4	0.07	
COc1cc2nc(N3CCC(C(N)=O)CC3)nc(N)c2cc1OC.Cl	0.8	0.1	
COc1cc2nc(N3CCC(C(=O)N4CCCC4)CC3)nc(N)c2cc1OC.Cl	0.4	0.2	
COc1cc2nc(N3CCC(C(=O)N4CCCCC4)CC3)nc(N)c2cc1OC.Cl	0.08	0.02	
CCCCC(O)C1CCN(c2nc(N)c3cc(OC)c(OC)cc3n2)CC1.Cl (configuration not stated)	0.7	0.1	
COc1cc2nc(N3CCC(C(O)C4CCCC4)CC3)nc(N)c2cc1OC.Cl (configuration not stated)	0.7	0.1	
COc1cc2nc(N3CCC(C(=O)N4CCCCCCC4)CC3)nc(N)c2cc1OC.Cl	0.05	0.02	Decrease in SBP [16]: Not significant; Decrease in SBP [17]: 66 mmHg; Decrease in SBP [1]: 29 mmHg; Decrease in SBP [2]: 11 mmHg; Decrease in SBP [4]: 29 mmHg; Decrease in SBP [14]: 83 mmHg; Decrease in SBP [6]: Not significant; Decrease in SBP [8]: 26 mmHg; Decrease in SBP [18]: 52 mmHg
COc1cc2nc(N3CCC(C(=O)c4cccs4)CC3)nc(N)c2cc1OC.Cl	6	0.2	
COc1cc2nc(N3CCC(C(=O)C4CCCCC4)CC3)nc(N)c2cc1OC.Cl	0.1	0.07	Decrease in SBP [1]: 54 mmHg; Decrease in SBP [19]: Not significant; Decrease in SBP [2]: 15 mmHg; Decrease in SBP [6]: Not significant; Decrease in SBP [7]: 20 mmHg; Decrease in SBP [8]: 51 mmHg
COc1cc2nc(N3CCC(C(=O)N4C(C)CCCC4C)CC3)nc(N)c2cc1OC.Cl (configuration not stated)	0.2	0.08	
COc1cc2nc(N3CCC(C(=O)C4CCCC4)CC3)nc(N)c2cc1OC.Cl	0.09	0.06	Decrease in SBP [20]: 11 mmHg; Decrease in SBP [1]: 54 mmHg; Decrease in SBP [2]: 18 mmHg; Decrease in SBP [21]: 11 mmHg; Decrease in SBP [9]: 21 mmHg; Decrease in SBP [22]: 34 mmHg; Decrease in SBP [4]: 45 mmHg; Decrease in SBP [7]: 20 mmHg; Decrease in SBP [23]: Not significant; Decrease in SBP [24]: 34 mmHg; Decrease in SBP [25]: 35 mmHg; Decrease in SBP [8]: 50 mmHg
COc1cc2nc(N3CCC(C)CC3)nc(N)c2cc1OC.Cl		0.08	
CCOC(=O)C1CCN(c2nc(N)c3cc(OC)c(OC)cc3n2)CC1.Cl	30	0.3	
COc1cc2nc(N3CCC(Cc4ccccc4)CC3)nc(N)c2cc1OC.Cl	0.07	0.06	
COc1cc2nc(N3CCCC(C(=O)N4CCCC4)C3)nc(N)c2cc1OC.Cl (stereo in doubt; 6i)	30	12	
COc1cc2nc(N3CCC(C(=O)N4CCCCCC4)CC3)nc(N)c2cc1OC.Cl	0.05	0.01	
COc1cc2nc(N3CCC(C(=O)N4CCCCC4C)CC3)nc(N)c2cc1OC.Cl (configuration not stated)	0.9	0.1	
COc1cc2nc(N3CCC(C(=O)OCC(C)(C)C)CC3)nc(N)c2cc1OC.Cl	2	0.03	
COc1cc2nc(N3CCC(C(C)O)CC3)nc(N)c2cc1OC.Cl (configuration not stated)	0.7	0.5	
